CSC inhib – cancer stem cell inhibition | cancer stem cell-like cells viability, luminescence | inhibition, % at 7.5 µM | hit rate 1.1% among 300,000; in the data active = inhibition above about 75%; tested in HMLE shEcad cells
L major viab – reduces viability of Leishmania major promastigotes; resazurin fluorescence viability; inhibition, % at 10 µM; hit rate 9% among 200,000; AID 1063; in the data active = inhibition above about 50%;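 note: promastigotes grown with compound for 44 hours at 28 °C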
Beta cell apopt – beta cell apoptosis inhibition. INS-1E cytokine-induced death, ATP luminescence, 48 h; percent of positive-control rescue, neutral wells zero. hit rate 0.8% among 300,000. protection from apoptosis, % (concentration not given with the values);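 active = Every replicate reaches about 75%, or at least half do and their mean reaches it too, limit read from the data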;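 note: 0% = cytokine-treated negative control wells and 100% = positive control rescue; higher means more ATP so stronger rescue from cytokine killing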
Mdm2-MdmX inh – inhibitors of human Mdm2/MdmX interaction | O15151+Q00987 | SaOS-2 split-luciferase Mdm2/MdmX complementation, luminescence | inhibition, % at 8 µM | hit rate 3% among 330,000;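 active = inhibition of at least 50% at 8 µM in the primary screen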
Target sequence (O15151 whole entry, looked up): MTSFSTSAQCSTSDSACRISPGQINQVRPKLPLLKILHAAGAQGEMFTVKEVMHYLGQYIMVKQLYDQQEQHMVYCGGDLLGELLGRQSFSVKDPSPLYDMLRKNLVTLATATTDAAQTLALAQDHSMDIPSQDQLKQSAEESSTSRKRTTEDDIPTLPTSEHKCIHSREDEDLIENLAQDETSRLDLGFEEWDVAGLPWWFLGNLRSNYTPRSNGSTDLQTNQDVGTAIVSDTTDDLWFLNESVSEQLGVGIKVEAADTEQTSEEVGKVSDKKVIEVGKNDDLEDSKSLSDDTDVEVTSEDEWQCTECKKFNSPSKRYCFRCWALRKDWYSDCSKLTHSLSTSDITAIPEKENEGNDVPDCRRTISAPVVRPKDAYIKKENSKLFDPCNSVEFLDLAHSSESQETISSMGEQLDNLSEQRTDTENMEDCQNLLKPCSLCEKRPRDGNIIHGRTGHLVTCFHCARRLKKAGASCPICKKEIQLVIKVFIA
Target sequence (Q00987 whole entry, looked up): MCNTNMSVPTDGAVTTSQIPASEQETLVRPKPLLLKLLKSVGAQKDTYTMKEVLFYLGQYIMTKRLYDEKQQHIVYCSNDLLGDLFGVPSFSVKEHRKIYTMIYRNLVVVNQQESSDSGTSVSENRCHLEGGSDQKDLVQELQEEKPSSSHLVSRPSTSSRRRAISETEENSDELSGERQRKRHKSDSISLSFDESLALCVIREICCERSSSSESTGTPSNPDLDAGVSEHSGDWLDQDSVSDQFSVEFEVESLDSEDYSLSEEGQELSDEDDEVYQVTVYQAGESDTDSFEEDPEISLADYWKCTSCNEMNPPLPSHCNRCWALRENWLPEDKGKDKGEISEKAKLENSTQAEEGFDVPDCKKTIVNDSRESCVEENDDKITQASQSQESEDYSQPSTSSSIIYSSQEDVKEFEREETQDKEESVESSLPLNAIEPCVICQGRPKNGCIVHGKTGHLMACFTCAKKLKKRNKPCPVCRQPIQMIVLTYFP
T cruzi inh – T. cruzi replication inhibition. hit rate 1.4% among 300,000. inhibition, % (test concentration not listed). T. cruzi beta-gal in NIH3T3, luminescence, 90 h;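 active = mean inhibition across valid replicates above about 55%, limit read from the data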;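 note: signal also drops with host cell toxicity which is not excluded here; 0% = plate median of DMSO wells and 100% = zero luminescence signal; higher percent means less beta-gal luminescence so fewer parasites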
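System: mouse NIH/3T3 fibroblasts infected with β-gal-expressing T. cruzi Tulahuen C4 / Input: NIH/3T3 cells, 5,000 per well / Buffer or medium: Low-serum DMEM with 2% FBS / Probe or stimulus: 5000 reporter trypomastigotes per well / Schedule: ≥90 h infection period, 3 h prior cell attachment / Measured by: GalScreen luminescence, 60 min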
SKKanGAS inh – blocks kanamycin growth of S. pyogenes SKKanGAS strain; BacTiter-Glo, 6 h; hit rate 1.3% among 300,000; inhibition, % at 7.5 µM;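 active = mean replicate score, as percent of positive control median, at least 50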;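 note: strain carries kanamycin resistance gene driven by streptokinase promoter and grows in 40 µg/ml kanamycin; loss of luminescence reflects streptokinase promoter inhibition or plain growth inhibition; 0% = median of DMSO wells and 100% = positive control at its reference dose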
Starred values were filed as active, the others as inactive. A selection: hits, their analogues and other compounds. The true share with any hit is near 9.4%.

For CC(=O)OCCN1C(=O)c2cccc3cc([N+](=O)[O-])cc(c23)C1=O the results were CSC inhib 16.9, Beta cell apopt 9.9, Mdm2-MdmX inh 16.6, T cruzi inh 73.5* and SKKanGAS inh -10.9.
CCOc1ccc2nc(SCC(=O)N3c4ccccc4Sc4ccccc43)c(C#N)cc2c1 was read as CSC inhib 3.5, L major viab 62.3*, Beta cell apopt -4.2, Mdm2-MdmX inh 17.9, T cruzi inh 37.7 and SKKanGAS inh 1.9.
Cc1ccc2nc(N(CCN(C)C)C(=O)/C=C/c3cccs3)sc2c1 was read as CSC inhib -13.7, L major viab 83.3*, Beta cell apopt 10.4, Mdm2-MdmX inh 31.9, T cruzi inh 41.2 and SKKanGAS inh 2.4.
O=C(c1cccnc1Cl)N1CCOCC1 was read as CSC inhib -7.5, L major viab 1.0, Beta cell apopt -12.7, Mdm2-MdmX inh 6.0, T cruzi inh -5.0 and SKKanGAS inh -9.2.
For O=c1ncn(-c2cccc(Cl)c2)c2ccccc12 the results were CSC inhib -10.9, Beta cell apopt -7.1, Mdm2-MdmX inh 0.0, T cruzi inh -12.6 and SKKanGAS inh 0.0.
`C=CC[C@H](CC(=O)NCCO)C(=O)N[C@@H](COC(=O)[C@@H](CC=C)Cc1ccc(F)cc1)Cc1ccccc1` gave Beta cell apopt -5.8 and Mdm2-MdmX inh -16.2.
Screening CCOC(=O)C1CCN(C(=O)C23CC4CC(CC(C4)C2)C3)CC1 returned CSC inhib 1.4, L major viab 103.7*, Beta cell apopt -3.3, Mdm2-MdmX inh 1.7, T cruzi inh -0.7 and SKKanGAS inh -0.1.
Screening CCN1CCN(C(=O)CN(c2cccc(Br)c2)S(=O)(=O)c2ccccc2)CC1 returned CSC inhib 5.5, L major viab 98.5*, Beta cell apopt 3.2, Mdm2-MdmX inh 16.0, T cruzi inh -17.2 and SKKanGAS inh 3.8.
COc1ccc2[nH]c(=O)c(CN(Cc3cccs3)C(=S)NCC3CCCO3)cc2c1 (stereo unspecified) was read as CSC inhib -8.1, Beta cell apopt 0.9, Mdm2-MdmX inh 18.8, T cruzi inh 23.6 and SKKanGAS inh 1.8.
For Cc1ccc(C(C(=O)Nc2ccc(C(C)C)cc2)N(C)C(=O)c2ccc(=O)[nH]c2)cc1 (stereo unspecified) the results were CSC inhib -0.5, L major viab -8.5, Beta cell apopt 2.1, Mdm2-MdmX inh 0.4, T cruzi inh 22.5 and SKKanGAS inh 6.3.
Screening Cc1ccc(C)c(NC(=S)N(Cc2ccco2)C(C)c2cccs2)c1 (stereo unspecified) returned CSC inhib -6.7, L major viab 63.2*, Beta cell apopt -1.3, Mdm2-MdmX inh 11.2, T cruzi inh -8.9 and SKKanGAS inh 1.8.
For COc1ccc(CN2CCN(c3ccccn3)CC2)cc1OCc1ccccc1 the results were CSC inhib -5.1, L major viab 72.5*, Beta cell apopt 9.0, Mdm2-MdmX inh 7.9, T cruzi inh -5.9 and SKKanGAS inh -1.4.
Screening CC(=O)Oc1c(S(=O)(=O)c2ccc(C)cc2)c(C)nn1C(C)(C)C returned CSC inhib 13.8, L major viab -11.5, Beta cell apopt -7.0, Mdm2-MdmX inh 43.2, T cruzi inh 7.5 and SKKanGAS inh -8.0.
`COc1ccc(CN2C(=NC(=O)C3CC3)SC3CS(=O)(=O)CC32)cc1` (stereo unspecified) gave CSC inhib -2.0, Beta cell apopt -1.4, Mdm2-MdmX inh 9.4, T cruzi inh -3.6 and SKKanGAS inh -2.0.
For COc1ccc(Cl)cc1C(=O)NCCN(C)C the results were CSC inhib -7.3, L major viab -5.8, Beta cell apopt -2.7, Mdm2-MdmX inh 24.1, T cruzi inh -7.1 and SKKanGAS inh -10.7.
`COC(=O)c1c(NS(=O)(=O)c2ccc3ccccc3c2)sc2c1CCCC2` gave CSC inhib 47.1, L major viab -0.4, Beta cell apopt 0.2, Mdm2-MdmX inh 7.0, T cruzi inh -6.9 and SKKanGAS inh 32.0.
`COc1ccc2[nH]c3c(c2c1)CCN1C(=O)N([C@@H](C)C(=O)NC2CC2)C(=O)[C@]31C` gave CSC inhib -12.0, Beta cell apopt -6.2, Mdm2-MdmX inh 21.6, T cruzi inh -19.6 and SKKanGAS inh -0.7.
CCc1sc(NC(=O)c2cc3ccccc3oc2=O)nc1-c1cccs1 was read as L major viab -6.0, Mdm2-MdmX inh 4.2, T cruzi inh -0.9 and SKKanGAS inh 0.2.
`O=C1NC(=S)S/C1=C\c1ccc(SCc2ccccc2)o1` gave CSC inhib 76.0*, L major viab 0.9 and Beta cell apopt 8.3.
`CCN(CC)CCNC(=O)c1cc2c(-c3ccc(Cl)cc3)nn(C)c2s1` gave L major viab 100.2*, Mdm2-MdmX inh 38.9, T cruzi inh 39.5 and SKKanGAS inh 1.2.
O=C(Nc1cccc(S(=O)(=O)N2CCCCC2)c1)c1ccc([N+](=O)[O-])o1 was read as CSC inhib 77.7*, L major viab 100.3*, Beta cell apopt -10.6, Mdm2-MdmX inh 30.3, T cruzi inh 40.3 and SKKanGAS inh 41.8.
For CCc1c(C)nc(SCC(=O)N2CCCCC2CC)[nH]c1=O (stereo unspecified) the results were CSC inhib 3.5, Beta cell apopt -2.5, Mdm2-MdmX inh 8.3, T cruzi inh 10.8 and SKKanGAS inh 0.5.
For COc1ccc(NC(=S)Nc2cccc(S(=O)(=O)N3CCCCC3)c2)cc1 the results were CSC inhib 11.8, L major viab 95.3*, Beta cell apopt 1.7, Mdm2-MdmX inh -7.9, T cruzi inh -15.6 and SKKanGAS inh -0.9.
`Cc1c(Cl)cccc1NC(=S)NC1CC1` gave CSC inhib -10.4, L major viab 82.1*, Beta cell apopt -4.3, Mdm2-MdmX inh 15.2, T cruzi inh -3.1 and SKKanGAS inh -1.2.
`Cc1ccc(C(=O)Nc2ccccc2C(=O)NCc2ccco2)cc1S(=O)(=O)N1CCCCC1` gave CSC inhib 20.7, L major viab 62.2*, Beta cell apopt 4.1, Mdm2-MdmX inh 29.3, T cruzi inh 11.5 and SKKanGAS inh 12.6.
For O=C(Nc1cccc(Br)c1)c1ccc(OC2CSC2)cc1 the results were CSC inhib 0.9, L major viab 2.2, Beta cell apopt -2.1, Mdm2-MdmX inh -119.6, T cruzi inh 23.1 and SKKanGAS inh 14.2.
Screening COC(=O)c1c(C)oc2ccc(N(C(=O)c3ccncc3)S(=O)(=O)c3ccc(C)cc3C)cc12 returned CSC inhib -10.2, L major viab 8.7, Beta cell apopt 99.8*, Mdm2-MdmX inh 32.9, T cruzi inh -50.4 and SKKanGAS inh 0.4.
C=CCc1ccc(OCCOCCNCCOC)c(OC)c1 was read as CSC inhib -8.4, L major viab 98.8*, Beta cell apopt -0.9, Mdm2-MdmX inh 4.9, T cruzi inh 25.3 and SKKanGAS inh -6.0.
COc1ccccc1NS(=O)(=O)c1cccc(C(=O)N/N=C/c2ccc(N3CCOCC3)cc2)c1 was read as CSC inhib 5.0, L major viab 51.5*, Beta cell apopt -8.6, Mdm2-MdmX inh 20.8, T cruzi inh -16.6 and SKKanGAS inh -5.7.

Source: PubChem BioAssay
